Screens from PubChem BioAssay.
Compounds with a hit are over-represented: about 2.1% of the library has one in this group of screens.
Statin myotox sup: protects C2C12 myotubes from simvastatin toxicity. ATP luminescence, 48 h; scaled: DMSO 0, geranylgeraniol control 100. 0.78% of 330,000 active. AID 602340. rescue of ATP level, % at 7.49 µM;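 active = mean ATP rescue above about 67%, or every replicate alone reaching that limit, limit read from the data, passing the limit was not always enough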;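 note: myotubes were challenged with 10 µM simvastatin during compound exposure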
ARFGAP1 inh: rat ARFGAP1 inhibition; Q62848; Arfgap1-stimulated ARF1 GTP hydrolysis, GDP FP detection; inhibition, % at 16.5 µM; 0.26% of 360,000 active; AID 651572;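 active = inhibition above a per-plate limit, mean inhibition of low control wells plus 3 SD, cut at about 25% in these data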
Target sequence (Q62848 1-136 limits assumed): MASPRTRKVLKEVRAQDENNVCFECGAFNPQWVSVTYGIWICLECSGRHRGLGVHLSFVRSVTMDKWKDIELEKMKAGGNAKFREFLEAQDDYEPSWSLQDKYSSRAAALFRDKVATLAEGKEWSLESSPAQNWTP
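Material: truncated rat Arfgap1 GAP domain; Incubation: compound-enzyme preincubation 20 min, reaction 120 min, detection 60 min, 25 °C; Read-out: percent inhibition of Arfgap1-stimulated GTP hydrolysis; Technique: FP, GDP Alexa 633 tracer displaced from anti-GDP antibody, 620/688 nm; Controls: No-Arfgap1 wells (100%) versus DMSO full-reaction wells (0%); Replication: single well per compound.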
SUMO Mot1 rescue: blocks SUMOylation pathway, rescuing yeast Mot1-301 growth; S. cerevisiae Mot1-301 growth rescue, ATP luminescence, 38.5C; percent above DMSO median, 100 means doubled; growth rescue, % at 18.8 µM; 1% of 320,000 active;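 active = every valid replicate shows activation above 250% relative to neutral control wells; inactive = the rest, any valid replicate at or below 250%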
A3G deaminase: blocks human APOBEC3G single-stranded DNA deamination | recombinant A3G, ssDNA deamination FAM/TAMRA fluorescence | inhibition, % at 20 µM | 0.28% of 330,000 active;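 active = inhibition of at least 40% at 20 µM, with no more than 30% in the related APOBEC3A deaminase screen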
ASAP1 inh: ASAP1 ArfGAP inhibition; Q9ULH1; 0.19% of 360,000 active; inhibition, % at 16.5 µM; ASAP1-stimulated ARF1 GTP hydrolysis, GDP FP detection; AID 624377; in the data active = inhibition above about 25%
APOBEC3A inh: blocks human APOBEC3A ssDNA deamination | recombinant A3A, FAM/TAMRA ssDNA deamination fluorescence | inhibition, % at 20 µM | 0.41% of 330,000 active | AID 493011;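 active = at least 40% inhibition at 20 µM here, with at most 30% in a related deaminase screen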
Target sequence (P31941 whole entry, looked up): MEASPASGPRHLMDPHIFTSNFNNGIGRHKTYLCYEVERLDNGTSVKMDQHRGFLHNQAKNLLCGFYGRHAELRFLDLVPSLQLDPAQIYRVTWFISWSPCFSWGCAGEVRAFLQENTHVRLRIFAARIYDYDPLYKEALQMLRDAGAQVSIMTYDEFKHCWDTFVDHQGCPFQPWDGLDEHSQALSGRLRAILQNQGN
ARFGAP1 confirm: rat ARFGAP1 inhibition, confirmed; shares compounds with ARFGAP1 inh; ARFGAP1-stimulated ARF1 GTP hydrolysis, GDP tracer FP; inhibition, % at 16.5 µM; 30% of 890 active; AID 651608;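 active = average inhibition over triplicates above the hit cutoff set in the earlier primary screen, cut at about 25% in these data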
Hits are given with their value; 0 = inactive; - = no result shown.

SMILES	Statin myotox sup	ARFGAP1 inh	SUMO Mot1 rescue	A3G deaminase	ASAP1 inh	APOBEC3A inh	ARFGAP1 confirm
CCNC(=O)C[C@@H]1CC[C@H]2[C@@H](COc3ccc(NC(=O)c4cccc(OC)c4)cc3C(=O)N2C)O1	0	-	-	-	-	-	-
O=C(Nc1ccc(S(=O)(=O)N2CCOCC2)cc1)c1cc(-c2cc(Cl)ccc2O)n[nH]1	0	41	0	0	0	0	29
C(=N\n1cnc2ccccc21)/c1cccnc1	0	25	0	0	0	0	0
O=C(Nc1ccc2nn(-c3ccccc3)nc2c1)c1ccc2c(c1)OCO2	0	26	0	0	0	0	28
COc1ccc(NC(=O)Nc2ccc(F)cc2)cn1	0	25	0	0	0	0	0
COc1ccc(-n2nc(C)cc2Nc2ccccc2C(=O)O)cc1	-	25	0	0	0	0	0
CCC(CC)c1nnc(NC(=O)c2cccc(S(=O)(=O)N3CCOCC3)c2)s1	0	28	0	0	0	0	0
COc1ccc(NC(=O)NNC(=O)COc2ccc3cc(Br)ccc3c2)cc1OC	0	51	0	0	0	0	85
O=C(N[C@@H]1CC[C@@H](CCNS(=O)(=O)c2ccccc2)O[C@H]1CO)c1cccc(F)c1	0	-	-	-	-	-	-
CCCNC(=O)C[C@@H]1C[C@@H]2c3cc(NS(=O)(=O)c4cccc(OC)c4)ccc3O[C@@H]2[C@H](CO)O1	0	-	-	-	-	-	-
COc1ccc(Cl)cc1-c1cc(C(=O)Nc2ccc(Br)cc2)[nH]n1	0	28	-	-	0	-	0
CCCC(=O)Nc1ccc2c(c1)OC[C@H](C)N(Cc1ccc(-c3ccccn3)cc1)C[C@@H](C)[C@H](OC)CN(C)C2=O	0	-	-	-	-	-	-
CC(=O)N1CCc2c(sc(NC(=O)c3ccc(S(=O)(=O)N(C)CC4CCCO4)cc3)c2C(N)=O)C1 (centres undefined)	0	29	-	-	0	-	0
Cc1c(C)n(-c2ccccc2)c2ncnc(NCCN(C)C)c12	0	25	0	0	0	0	0
C[C@@H]1CCCCO[C@H](CN(C)CC2CC2)[C@H](C)CN([C@@H](C)CO)C(=O)c2cc(NC(=O)c3ccncc3)ccc2O1	0	-	-	-	-	-	-
CCCOc1ccc(-c2cc(C(=O)NCC3CCCO3)c3ccccc3n2)cc1 (centres undefined)	-	27	0	0	0	0	0
Cc1cc(NCCCN2CCOCC2)n2ncc(-c3ccccc3)c2n1	0	0	0	0	0	0	-
C=CCOC(=O)c1ccc(N2CCN(c3ccccc3)CC2)nc1	0	40	0	0	0	0	0
Cc1ccccc1S(=O)(=O)N1CC[C@@H]2[C@H](CO)Nc3ccc(-c4cccc(F)c4)cc3[C@@H]21	0	-	-	-	-	-	-
O=C(Oc1cccnc1)c1ccccc1[N+](=O)[O-]	-	25	0	0	0	0	0
CS(=O)(=O)N1CCN(C(=O)COc2ccccc2)CC1	-	25	0	0	0	0	0
Cc1noc(C)c1NC(=O)Nc1ccc2c(c1)CC(=O)N([C@H](C)CO)C[C@H](C)[C@H](CN(C)Cc1ccccc1)O2	0	-	-	-	-	-	-
CCCNC(=O)N1C[C@@H](O)COC[C@H]2O[C@H](CC(=O)N[C@H]3CCN(Cc4ccccc4)C3)CC[C@@H]21	0	-	-	-	-	-	-
CC1CCC(CN2C(Nc3ccccc3)=NC[C@@H]2Cc2ccccc2)CC1 (some centres undefined)	0	28	0	0	0	0	0
Cc1cc(CNC(=O)[C@H]2C[C@@H]2[C@H](NP(=O)(c2ccccc2)c2ccccc2)c2ccccc2)nn1C	-	0	0	0	0	0	-
SMILES	Statin myotox sup	ARFGAP1 inh	SUMO Mot1 rescue	A3G deaminase	ASAP1 inh	APOBEC3A inh	ARFGAP1 confirm
COc1ccc(OCC(=O)N2CCN(c3nnc(-c4ccccc4)c4ccccc34)CC2)cc1	-	0	0	0	0	0	-
CCN(CC)S(=O)(=O)c1cccc(NC(=O)COC(=O)CCc2nc3ccccc3s2)c1	0	-	0	0	-	0	-
Cc1ccc(NC(=O)NNC(=O)COc2ccc([N+](=O)[O-])cc2)cc1C	0	32	0	0	0	0	34
CCOc1ccc(Cl)cc1-c1cc(C(=O)Nc2ccc(OC)cc2OC)[nH]n1	0	60	-	-	0	-	121
COC(=O)c1cccc(Nc2nc(-c3cccnc3)nc3ccccc23)c1	0	43	0	0	0	0	53
C[C@@H]1CN([C@H](C)CO)S(=O)(=O)c2ccc(-c3cncnc3)cc2O[C@H]1CN(C)C(=O)C1CCC1	0	-	-	-	-	-	-
Cc1cc(C)c2nc(C)cc(N/N=C/c3ccc(O)cc3)c2c1	0	26	0	0	0	0	40
Cc1cc(C)c2c(C)[nH]nc2n1	-	0	0	0	0	0	-
O=C1NC(c2ccccc2)=C(c2nc3ccccc3s2)C(c2ccc(F)cc2)N1 (centres undefined)	-	32	0	0	0	0	0
